Screening results deposited in PubChem by several laboratories.
Wee1 degr inh: human Wee1 degradation inhibition, primary screen. P30291. HeLa Luc-Wee1K328M stability, luciferase luminescence; 100% = proteasome inhibitor MG132 effect. reporter increase, % at 5 µM. hit rate 1.2% among 220,000. AID 1321;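 active means activation above the mean of all tested compounds plus 3 SD, set per screening run, cut at about 8.8% in these data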;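 further: cells exposed to compound for 20 h before luminescence read; 0% = DMSO alone and 100% = MG132 at 30 µM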
p97 inhibitor: blocks human p97 ATPase activity; inhibition, % at 8 µM; hit rate 0.42% among 220,000; recombinant p97 ATPase, Kinase-Glo ATP luminescence, 3 h; AID 1481; in the data active means inhibition above about 15%;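 further: 0% = DMSO vehicle and 100% = wells lacking enzyme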
Arbovirus anti: antivirals against arbovirus infection; hit rate 0.37% among 200,000; arbovirus infection cell-based antiviral screen; AID 1251; inhibition, % at 10 µM; in the data active means inhibition above about 30%
Redox H2O2 prof: compounds producing H2O2 with reducing agent – biochemical, NIH compound library profiling, artefact control for MLSCN library redox annotation, primary screen; DTT-dependent redox cycling H2O2, phenol red/HRP absorbance; 100% = 100 µM peroxide control, 0% = buffer; activation, % at 10 µM; hit rate 0.03% among 200,000; AID 878;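 active means activation of at least 50% relative to the plate's high and low controls in the primary single-dose screen; inactive means activation below 50%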;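 further: compound incubated with DTT at 0.8 mM final as the reducing agent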
PKD1 kinase inh: blocks activity of human protein kinase D1. hit rate 0.056% among 200,000. inhibition, % (test concentration not listed). AID 797. PKD1 kinase fluorescence polarization assay; in the data active means inhibition above about 50%
RBBP9 inh: blocks human serine hydrolase RBBP9; O75884; recombinant RBBP9, FP-Rh probe fluorescence polarization; inhibition, % at 7.94 µM; AID 1515; hit rate 0.2% among 220,000;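 active means inhibition above the campaign mean of all tested compounds plus 3 SD, cut at about 14% in these data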;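 further: plate controls were DMSO wells with RBBP9 for no effect and wells lacking RBBP9 protein for full effect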
Target sequence (O75884 whole entry, looked up): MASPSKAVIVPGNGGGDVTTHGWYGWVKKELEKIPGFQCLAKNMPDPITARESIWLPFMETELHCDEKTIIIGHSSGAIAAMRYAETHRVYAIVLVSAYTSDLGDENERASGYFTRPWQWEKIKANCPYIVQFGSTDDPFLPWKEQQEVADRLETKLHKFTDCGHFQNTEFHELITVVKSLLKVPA
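Controls: DMSO-treated enzyme wells and wells lacking RBBP9 | Material: RBBP9 protein | Technique: Fluorescence polarization | Replication: Single well per compound, no replicates | Buffer or medium: Tris-NaCl-Pluronic buffer, pH 8.0 | Timing: 30 min compound preincubation, 45 min probe labeling, 25 °C | Read-out basis: Percent inhibition from mP, scaled between DMSO and no-protein wells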
RBBP9 inh conf: confirmation of human RBBP9 inhibitors; hit rate 36% among 410; recombinant RBBP9, FP-Rh probe fluorescence polarization; shares compounds with RBBP9 inh; inhibition, % at 7.94 µM; AID 1537;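 active means inhibition above the hit cutoff derived for the primary screen, cut at about 15% in these data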;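 further: 0% = RBBP9 with DMSO and 100% = wells lacking RBBP9 protein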
* hit, by the source's call; . = no result shown. In the library only some 2.2% were active in any assay of this set; here they are far more common.

SMILES | Wee1 degr inh | p97 inhibitor | Arbovirus anti | Redox H2O2 prof | PKD1 kinase inh | RBBP9 inh | RBBP9 inh conf
CC(C)(C)NC(=O)C(c1ccc(O)cc1)N(C(=O)Cn1nnc(-c2ccc(F)cc2)n1)c1ccccc1F (stereo unspecified) | -1.4 | 6.7 | -3.0 | -0.8 | -11.9 | -13.2 | .
CNC(=O)C(=O)Nc1c(O)c2ccccc2[nH]c1=O | -1.3 | 3.5 | . | . | . | 17.9* | 2.5
O=C(Cn1ccc([N+](=O)[O-])n1)N1CCCCCC1 | -3.5 | 1.5 | -1.1 | -0.6 | 3.1 | 15.7* | 6.6
CCc1nnc(NC(=O)Cc2ccc(Br)cc2)s1 | 7.1 | 2.4 | 1.7 | 0.4 | 0.8 | 5.0 | .
Cc1cc(C)nc(/N=C(\NC(=O)C(C)(C)C)Nc2ccc(F)cc2)n1 | -3.9 | 3.8 | . | . | . | 14.8* | 7.4
O=S(=O)(c1ccccc1)N1N=C(c2ccccc2)CC1c1ccccc1 (stereo unspecified) | -1.3 | -2.7 | -5.2 | -0.1 | -7.3 | -5.9 | .
NNc1nnc2c3cc(F)ccc3n(Cc3ccccc3)c2n1 | -2.3 | 6.6 | . | . | . | 19.6* | 5.5
COc1cccc2c1OCC/C2=N\NC(=O)C(C)Oc1ccc([N+](=O)[O-])cc1 (stereo unspecified) | 6.0 | 2.8 | 5.2 | -0.3 | -7.2 | -5.9 | .
COc1ccc(NC(=O)C2CSC3c4ccccc4C(=O)N23)cc1 (stereo unspecified) | -1.9 | 5.6 | 12.7 | 0.5 | -9.5 | 14.4* | 2.5
O=c1c2ccccc2[nH]c(=S)n1CCCN1CCOCC1 | 2.2 | -6.7 | 11.9 | 0.2 | -11.7 | 14.7* | 7.0
O=C(Nc1ccc(N2CCOCC2)cc1)C1(c2ccc(Cl)cc2)CCC1 | -0.6 | -2.4 | -1.5 | 0.2 | 1.3 | -2.4 | .
Cn1cc(Cl)c(C(=O)NC(=S)Nc2sc3c(c2C#N)CCCCC3)n1 | 3.6 | 5.1 | 4.1 | 0.4 | 1.8 | -3.3 | .
CNS(=O)(=O)c1ccc2ccccc2c1 | -0.7 | 4.4 | . | . | . | 19.4* | 0.0
COC(=O)Cc1csc(Nc2ccccc2)n1 | -1.4 | 0.2 | -6.8 | -0.4 | -1.7 | -7.9 | .
O=C1CCC/C(=N/Nc2ccc(Cl)cc2)C1 | -1.8 | 8.3 | -20.2 | 0.1 | -5.7 | -7.4 | .
O=C(NCc1nc2ccccc2[nH]1)c1cccc(S(=O)(=O)N2CCCC2)c1 | 0.6 | 3.4 | 6.1 | 0.1 | -2.6 | -0.3 | .
COC(=O)C1C(=O)OC(C)(C)C1C(C)C(=O)c1ccccc1 (stereo unspecified) | -1.0 | -7.6 | 7.2 | 0.1 | 1.0 | 14.5* | 7.2
CCCCCCCC1CC(CSC(=N)N)OC1=O (stereo unspecified) | -2.6 | 0.8 | -7.8 | 0.1 | -2.2 | 23.4* | 5.8
CSCCC(NS(=O)(=O)c1ccc(Cl)cc1)C(=O)OCC(=O)c1c(C)[nH]c2ccccc12 (stereo unspecified) | -1.9 | -1.2 | -29.2 | 0.0 | 2.7 | -14.3 | .
Cn1c(N2CCCC2)nc2c1c(=O)n(Cc1ccc(F)cc1)c(=O)n2C | 1.0 | 6.2 | 7.5 | 1.7 | -1.9 | -5.0 | .
Cn1c(Cn2c(=O)sc3ccccc32)nnc1SCC(=O)NCCc1ccccc1 | 1.9 | 2.2 | 0.8 | -0.6 | 0.6 | -3.2 | .
CN(CC(=O)NC1CCCc2ccccc21)S(=O)(=O)c1cccs1 (stereo unspecified) | 2.4 | 2.8 | -3.1 | -0.2 | 0.0 | -6.5 | .
CCn1c(C(=O)NCc2cccnc2)cc2sc(Cl)cc21 | 4.7 | 3.4 | 8.6 | 1.0 | -5.2 | 14.5* | 4.5
COC(=O)/C(=C/Nc1ccc(O)cc1)[N+](=O)[O-] | 8.5 | 6.5 | 4.8 | -0.3 | 1.0 | 38.1* | 8.6
O=c1oc(-c2cccs2)nc2sc3c(c12)CCC3 | 2.7 | -1.7 | 10.2 | -0.7 | -10.7 | -2.4 | .
SMILES | Wee1 degr inh | p97 inhibitor | Arbovirus anti | Redox H2O2 prof | PKD1 kinase inh | RBBP9 inh | RBBP9 inh conf
Cc1cc(C)nc(Sc2c(C)nn(-c3ccccc3)c2C)n1 | -1.5 | 0.8 | 0.0 | -0.2 | 0.8 | 15.2* | 0.3
COc1ccc(-c2cc(-c3c(O)c(OC)c4occc4c3OC)[nH]n2)cc1OC | -0.4 | 0.5 | -9.7 | -0.2 | -2.5 | 14.6* | 53.3*
Cc1cc(-c2onc(C)c2C(N)=O)no1 | -3.2 | 9.1 | . | . | . | 14.4* | 6.2
CCOc1ccccc1/C=N/NC(=O)c1cccc(S(=O)(=O)N(CC)CC)c1 | -2.8 | 4.9 | -2.2 | -0.8 | -4.8 | -6.8 | .
O=C1C2C3C=CC(C3)C2C(=O)N1c1ccccc1 (stereo unspecified) | -1.9 | 7.4 | -0.7 | 2.9 | -1.2 | -6.0 | .
C=CCOc1ccccc1CN1CCCC(CCC(=O)N(C)CCc2ccccn2)C1 (stereo unspecified) | 0.3 | -0.8 | 1.0 | 0.2 | -2.1 | 4.8 | .
Cc1ccc(S(=O)(=O)NCCC(=O)N2CCN(Cc3ccccc3)CC2)cc1 | 0.1 | -0.1 | 9.5 | -1.9 | -5.3 | 29.1* | 6.1
O=C(COc1ccc2ccccc2c1)Nc1ccc(Cc2ccncc2)cc1 | 3.7 | -1.1 | 0.1 | -3.7 | 9.1 | 28.3* | 2.7
CC(C)c1cc(C(F)(F)F)n2nc(C(=O)Nc3ccc(-n4cnnn4)cc3)cc2n1 | -0.4 | 0.3 | . | . | . | -3.9 | .
O=C(Cn1cnc2c(nnn2-c2ccccc2)c1=O)N1CCOCC1 | 2.9 | -14.6 | -0.3 | -0.4 | 2.6 | 7.3 | .
Cc1cccc(-c2nsc(SCC(=O)NCc3ccco3)n2)c1 | -0.7 | 1.0 | -7.0 | 1.9 | -0.8 | -2.6 | .
Cc1noc(C)c1C(=O)NCCCN1CCCC1=O | -1.2 | -0.6 | 5.3 | -3.2 | -4.0 | -10.8 | .
CCOc1ncccc1C(=O)Nc1nc(SC)ns1 | -0.2 | 2.6 | 5.4 | -2.1 | -3.4 | 2.8 | .
Cc1ccc(CN2C(=O)CCC2C(=O)NCCCN2CCOCC2)cc1 (stereo unspecified) | 1.4 | -6.2 | 3.5 | -0.3 | -7.9 | -10.0 | .
Cc1ccc(C(=O)Nc2cccnc2)cc1S(=O)(=O)N1CCOCC1 | -2.5 | 1.0 | 3.6 | 0.3 | 0.9 | -1.8 | .
Cc1cc(C(=O)CSc2nncs2)c(C)n1Cc1ccco1 | 3.1 | 3.2 | -15.6 | -1.7 | 4.3 | -2.2 | .
COc1ccc(OC)c(NC(=O)C2CCN(S(=O)(=O)c3c(C)noc3C)CC2)c1 | 3.6 | 3.2 | 7.0 | -0.5 | -5.7 | 16.4* | 7.2
CS(=O)(=O)N(CC(=O)Nc1cccnc1)c1ccc2c(c1)OCO2 | 2.0 | 4.5 | -1.9 | 0.0 | -11.5 | 14.5* | 4.6
CCCCOP(=O)(OCCCC)C1(NS(=O)(=O)c2ccccc2)C=CC(=O)c2ccccc21 (stereo unspecified) | -1.0 | -0.9 | -30.9 | -3.8 | -4.5 | 24.5* | 16.0*
COc1cc(C(=O)NCCCn2ccnc2)cc(OC)c1OC | 3.3 | 7.3 | -2.9 | 0.0 | -5.7 | 14.4* | 0.3
O=C(Nc1sc2c(c1C(=O)O)CCC2)c1ccccc1 | -3.0 | 3.0 | 27.9 | 0.0 | -1.4 | 11.6 | .
O=C(/C=C/c1ccccc1)Nc1sc2c(c1C(=O)O)CCC2 | -1.2 | 6.2 | . | . | . | -1.9 | .
COC(=O)CC(=O)CSc1nc2c(cc1C#N)CCC2 | -1.0 | -1.4 | 0.8 | -0.5 | -2.4 | 23.9* | 9.9
O=C(CSc1nnc2ccccn12)N1CCOCC1 | 0.9 | 3.3 | 6.4 | 1.4 | -4.3 | 14.4* | 8.0
